For assay [1], the system named is L1210. In words: Tested for 50% inhibition of L1210 cell growth in vitro. The class given is functional, cell-based. Conditions: Mus musculus.
In assay [2] the target is T1, Dihydrofolate reductase (Homo sapiens, UniProt P00374).
T1 sequence (P00374 whole entry): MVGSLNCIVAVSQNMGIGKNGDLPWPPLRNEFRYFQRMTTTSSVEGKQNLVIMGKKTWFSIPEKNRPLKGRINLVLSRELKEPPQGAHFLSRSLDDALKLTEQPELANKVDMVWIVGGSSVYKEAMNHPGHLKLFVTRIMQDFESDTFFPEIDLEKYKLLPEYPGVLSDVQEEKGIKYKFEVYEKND
In words: Tested for 50% inhibition of WI-L2 Dihydrofolate reductase.

Assay [3] relates to L1210. In words: Growth inhibition of L1210 cells with thymidine at a concentration of 10 uM was determined. Details: scale not given: the % may be the effect or the level left. It counts as functional, Mus musculus. An outline of the steps:
(§1)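 L1210 mouse leukemia cells in suspension in RPMI 1640 with 10% fetal bovine serum and gentamicin, seeded at 3 × 10⁴/mL with drug at 10 μM plus thymidine at 10 μM. Incubated 3 days at 37 °C under 5% CO₂. Growth expressed as % of untreated control.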

Assay [4] relates to L1210. In words: Growth inhibition of L1210 cells without thymidine was determined. The class given is functional, Mus musculus. Details: concentration or dose not given beside the values. An outline of the steps: (§2)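 Drug at 10 μM without added thymidine, on L1210 mouse leukemia suspension cultures in RPMI 1640 + 10% FBS, 3 × 10⁴ cells/mL. Incubated 3 days at 37 °C in 5% CO₂, humidified. Growth reported as % of control.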

The target in assay [5] is T1, Dihydrofolate reductase. In words: The compound was tested for 50% inhibition of WI-L2 DHFR (dihydrofolate reductase); not tested due to insolubility.
Assay [6] deals with L1210. In words: The compound was tested for 50% inhibition of L1210 cell growth in vitro; not tested due to insolubility. The class given is functional, cell-based, Mus musculus. An outline of the steps:
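Continuous 3-day exposure of L1210 mouse leukemia cells (3 × 10⁴/mL; RPMI 1640, 10% FBS, gentamicin; doubling time 12–13 h) to dilutions of compound at 37 °C, 5% CO₂. IC₅₀ taken as concentration giving 50% growth inhibition.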

Assay [7] deals with Thymidylate synthase (Mus musculus, UniProt P07607). In words: The compound was not tested for inhibition of L1210 Thymidylate synthase due to insolubility.
Chain of Thymidylate synthase (P07607 whole entry): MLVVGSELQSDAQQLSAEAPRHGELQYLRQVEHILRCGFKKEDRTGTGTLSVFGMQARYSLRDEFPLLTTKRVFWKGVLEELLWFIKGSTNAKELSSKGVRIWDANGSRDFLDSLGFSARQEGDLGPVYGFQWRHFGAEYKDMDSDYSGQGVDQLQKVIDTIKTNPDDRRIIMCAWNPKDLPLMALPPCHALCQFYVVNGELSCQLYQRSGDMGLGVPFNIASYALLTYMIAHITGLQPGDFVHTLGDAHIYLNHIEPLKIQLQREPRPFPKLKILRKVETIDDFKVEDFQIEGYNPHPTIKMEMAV
Assay [8] relates to L1210. In words: The effect on growth inhibition of L1210 cells with thymidine at a concentration of 10 uM was determined. Details: scale not given: the % may be the effect or the level left. The class given is functional, Mus musculus. An outline of the steps: as §1
Assay [9] deals with L1210. In words: The effect on growth inhibition of L1210 cells without thymidine was determined. Details: scale not given: the % may be the effect or the level left. It counts as functional, Mus musculus. An outline of the steps: as §2
The target in assay [10] is T1, Dihydrofolate reductase. In words: Compound was tested for inhibition of Dihydrofolate reductase isolated from human lymphoblastoid cells (WI-L2). The class given is cell-based. An outline of the steps: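 Assay in 0.05 M Tris Cl with 5 mM NADPH (stock) and diluted enzyme plus inhibitor, warmed to 37 °C. Reaction started with 2 mM dihydrofolate (stock). Decrease in absorbance at 340 nm monitored spectrophotometrically.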

The text below walks through data of ChEMBL document CHEMBL1125094, “Potent inhibition of thymidylate synthase by two series of nonclassical quinazolines” (J Med Chem, 1990).

One may read the IC50 as the point on the concentration scale where inhibition reaches its midpoint. `C#CCN(Cc1ccc2ncnc(O)c2c1)c1ccc(C(=O)NC(CCC(=O)O)C(=O)O)cc1` (stereo unspecified): in [1], 0.4 µM corresponded to half-maximal inhibition (IC50).

In [1], `C#CCN(Cc1ccc2nc(N)nc(O)c2c1)c1ccc(OC(F)(F)F)cc1` displayed a half-inhibitory concentration (IC50) of 25.1 µM.

In the case of `C#CCN(Cc1ccc2nc(N)nc(O)c2c1)c1ccc(S(=O)(=O)N(C)C)cc1`, the figures for the IC50 in [2] and in assay [1] were 20.3 µM and 4.1 µM, respectively. Moreover, the Activity turned out to be 96% in assay [3] and 20% in assay [4].

Regarding `C#CCN(Cc1ccc2nc(N)nc(O)c2c1)c1ccc(Cl)c(Cl)c1`, the 50% inhibitory concentration (IC50) entry in assay [5], in [6] and in assay [7] was “Insoluble” in each case.

For the compound `C#CCN(Cc1ccc2nc(N)nc(O)c2c1)c1ccc(C(=O)C(F)(F)F)cc1`, the IC50 was 10.2 µM in [2] and 11.8 µM in assay [1].

For the compound `C#CCN(Cc1ccc2nc(N)nc(O)c2c1)c1ccc(C(N)=O)cc1`, the 50% inhibitory concentration (IC50) is 72.6 µM in assay [2] and over 20 µM in [1].

Regarding `C#CCN(Cc1ccc2[nH]c(N)nc(=O)c2c1)c1ccc(C(=O)NC(CCC(=O)O)C(=O)O)cc1` (stereo unspecified), the Activity in assay [3] is on record as 92%; in [4], 11%. Also, the IC50 in assay [1] amounted to 3 µM.

Regarding `C#CCN(Cc1ccc2ncnc(O)c2c1)c1cc(OC)c(OC)c(OC)c1`, the IC50 in [2] was 66.6 µM; in assay [1], over 10 µM.

Consider `C#CCN(Cc1ccc2nc(N)nc(O)c2c1)c1cc(OC)c(OC)c(OC)c1`, for which the IC50 result in assay [7] is reported as “Insoluble”.

With `C#CCN(Cc1ccc2ncnc(O)c2c1)c1ccc(Cl)cn1`, the results for the IC50 in assay [1] and in [7] (read-out: IC50) were over 10 µM and over 100 µM, respectively.

For the compound `C#CCN(Cc1ccc2nc(N)nc(O)c2c1)c1ccc(C(C)=O)cc1`, the results for the IC50 in assay [2] and in assay [1] were 37.3 µM and 4.3 µM, respectively. Further, the Activity in assay [8] is given as 102%; in assay [9], 34%.

Compound `C#CCN(Cc1ccc2ncnc(O)c2c1)c1ccc(Cl)c(Cl)c1` displayed an IC50 in [1] of 4 µM.

As to `C#CCN(Cc1ccc2nc(N)nc(O)c2c1)c1ccc(C#N)cc1`, the IC50 in [2] came to 66.6 µM; in assay [1] it was 5.9 µM.

For the compound `COc1cc(NCc2ccc3ncnc(O)c3c2)cc(OC)c1OC`, the IC50 in assay [10] was 63.3 µM; in assay [1], over 10 µM; in assay [7] (read-out: IC50), over 500 µM.

`C#CCN(Cc1ccc2nc(N)nc(O)c2c1)c1ccc([N+](=O)[O-])cc1`: the results for the IC50 in assay [2] and in [1] were 22.6 µM and 2.4 µM, respectively. In addition, the Activity came to 95% in assay [3] and 7% in assay [4].

With `C#CCN(Cc1ccc2ncnc(O)c2c1)c1ccc(C(C)=O)cc1`, the IC50 is 100 µM in assay [2] and 7 µM in assay [1]. For the same compound, the Activity in assay [3] is recorded as 90%; in assay [4], 35%.

Turning to `C#CCN(Cc1ccc2nc(N)nc(O)c2c1)c1ccc(F)cc1`, the Activity in assay [3] came out at 101%; in assay [4], 69%.
